Our source for the Activity values is ChEMBL document CHEMBL4382192, “Discovery of a potent dual ALK and EGFR T790M inhibitor” (Eur J Med Chem, 2017).

Test [1] deals with Tyrosine-protein kinase ABL1 (Homo sapiens), P00519 [F317L]. Nature of the test: Binding affinity to human non-phosphorylated ABL1 F317L mutant (S229 to K512 residues) expressed in mammalian expression system assessed as residual binding level at 1 uM by Kinomescan method relative to control. The essentials: (§1)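 Kinome-wide selectivity panel run by the KINOMEscan method, with the test compound at a single concentration of 1 μM. Wild-type and mutant kinases were profiled in the same screen.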

For test [2], the target named is 5'-AMP-activated protein kinase catalytic subunit alpha-1 (Homo sapiens) (UniProt Q13131). The test can be described thus: Binding affinity to wild-type human partial length AMPK alpha1 (M1 to E306 residues) expressed in bacterial expression system assessed as residual binding level at 1 uM by Kinomescan method relative to control.
For test [3], the system named is Epidermal growth factor receptor (Homo sapiens), P00533 [UNDEFINED MUTATION]. The test can be described thus: Binding affinity to human partial length EGFR L747-E749del/A750P mutant expressed in bacterial expression system assessed as residual binding level at 1 uM by Kinomescan method relative to control. The essentials:
as §1

The subject of test [4] is Epidermal growth factor receptor (Homo sapiens), P00533 [T790M]. The test can be described thus: Binding affinity to human partial length EGFR T790M mutant (R669 to G1022 residues) expressed in mammalian expression system assessed as residual binding level at 1 uM by Kinomescan method relative to control. In short, it runs like this:
as §1

Test [5] addresses Ephrin type-B receptor 6 (Homo sapiens) (UniProt O15197). The test can be described thus: Binding affinity to wild-type human partial length EPHB6 (Q634 to P948 residues) expressed in mammalian expression system assessed as residual binding level at 1 uM by Kinomescan method relative to control.
Test [6] has as its target Mitogen-activated protein kinase 6 (Homo sapiens) (UniProt Q16659). The test can be described thus: Binding affinity to wild-type human partial length ERK3 (M1 to P413 residues) expressed in bacterial expression system assessed as residual binding level at 1 uM by Kinomescan method relative to control.
Test [7] concerns the target Tyrosine-protein kinase Fes/Fps (Homo sapiens) (UniProt P07332). Nature of the test: Binding affinity to wild-type human partial length FES (I527 to R822 residues) expressed in bacterial expression system assessed as residual binding level at 1 uM by Kinomescan method relative to control.
Test [8] concerns the target Tyrosine-protein kinase Fgr (Homo sapiens) (UniProt P09769). Nature of the test: Binding affinity to wild-type human partial length FGR (L233 to T529 residues) expressed in bacterial expression system assessed as residual binding level at 1 uM by Kinomescan method relative to control.
The subject of test [9] is Receptor-type tyrosine-protein kinase FLT3 (Homo sapiens), P36888 [K663Q]. Nature of the test: Binding affinity to human partial length FLT3 K663Q mutant (V592 to Y969 residues) expressed in bacterial expression system assessed as residual binding level at 1 uM by Kinomescan method relative to control. In short, it runs like this:
as §1

The target of test [10] is Mast/stem cell growth factor receptor Kit (Homo sapiens) (UniProt P10721). Nature of the test: Binding affinity to wild-type human partial length KIT (I571 to D952 residues) expressed in bacterial expression system assessed as residual binding level at 1 uM by Kinomescan method relative to control.
The target of test [11] is Leukocyte tyrosine kinase receptor (Homo sapiens) (UniProt P29376). Nature of the test: Binding affinity to wild-type human partial length LTK (P422 to S744 residues) expressed in bacterial expression system assessed as residual binding level at 1 uM by Kinomescan method relative to control.
The target in test [12] is Mitogen-activated protein kinase kinase kinase 1 (Homo sapiens) (UniProt Q13233). Nature of the test: Binding affinity to wild-type human partial length MAP3K1 (L1202 to W1512 residues) expressed in mammalian expression system assessed as residual binding level at 1 uM by Kinomescan method relative to control.
The target of test [13] is Myosin light chain kinase, smooth muscle (Homo sapiens) (UniProt Q15746). Nature of the test: Binding affinity to wild-type human full length MYLK (M854 to E1845 residues) expressed in mammalian expression system assessed as residual binding level at 1 uM by Kinomescan method relative to control. The essentials: (§2)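 Single-point kinome-wide KINOMEscan binding panel, test compound at 1 μM, run by the provider's standard protocol.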

For test [14], the target named is Myosin-IIIa (Homo sapiens) (UniProt Q8NEV4). Nature of the test: Binding affinity to wild-type human partial length MYO3A (M1 to K338 residues) expressed in bacterial expression system assessed as residual binding level at 1 uM by Kinomescan method relative to control.
In test [15] the target is Serine/threonine-protein kinase 38-like (Homo sapiens) (UniProt Q9Y2H1). The test can be described thus: Binding affinity to wild-type human partial length NDR2 (N34 to E447 residues) expressed in bacterial expression system assessed as residual binding level at 1 uM by Kinomescan method relative to control.
Test [16] addresses Serine/threonine-protein kinase NIM1 (Homo sapiens) (UniProt Q8IY84). The test can be described thus: Binding affinity to wild-type human partial length NIM1 (Q44 to N355 residues) expressed in mammalian expression system assessed as residual binding level at 1 uM by Kinomescan method relative to control.
For test [17], the target named is Cyclin-dependent kinase 17 (Homo sapiens) (UniProt Q00537). The test can be described thus: Binding affinity to wild-type human full length PCTK2 (M1 to F523 residues) expressed in bacterial expression system assessed as residual binding level at 1 uM by Kinomescan method relative to control. In short, it runs like this:
as §2

Test [18] deals with Protein kinase C theta type (Homo sapiens) (UniProt Q04759). Nature of the test: Binding affinity to wild-type human partial length PRKCQ (L350 to S706 residues) expressed in bacterial expression system assessed as residual binding level at 1 uM by Kinomescan method relative to control.
Test [19] addresses Interferon-induced, double-stranded RNA-activated protein kinase (Homo sapiens) (UniProt P19525). The test can be described thus: Binding affinity to wild-type human partial length PRKR (F247 to C551 residues) expressed in bacterial expression system assessed as residual binding level at 1 uM by Kinomescan method relative to control.
Test [20] concerns the target SRSF protein kinase 1 (Homo sapiens) (UniProt Q96SB4). Nature of the test: Binding affinity to wild-type human full length SRPK1 (M1 to S655 residues) expressed in bacterial expression system assessed as residual binding level at 1 uM by Kinomescan method relative to control. The essentials: as §2
In test [21] the target is Transient receptor potential cation channel subfamily M member 6 (Homo sapiens) (UniProt Q9BX84). Nature of the test: Binding affinity to wild-type human partial length TRPM6 (Q1723 to I1998 residues) expressed in mammalian expression system assessed as residual binding level at 1 uM by Kinomescan method relative to control.
Test [22] addresses Serine/threonine-protein kinase 32A (Homo sapiens) (UniProt Q8WU08). The test can be described thus: Binding affinity to wild-type human full length YANK1 (M1 to L396 residues) expressed in mammalian expression system assessed as residual binding level at 1 uM by Kinomescan method relative to control.
Test [23] addresses Serine/threonine-protein kinase 25 (Homo sapiens) (UniProt O00506). Nature of the test: Binding affinity to wild-type human partial length YSK1 (V14 to H295 residues) expressed in bacterial expression system assessed as residual binding level at 1 uM by Kinomescan method relative to control.

Each structure is given as a SMILES string.

Serine/threonine-protein kinase 32A (Homo sapiens), sequence (Q8WU08 whole entry, the tested form may be a part): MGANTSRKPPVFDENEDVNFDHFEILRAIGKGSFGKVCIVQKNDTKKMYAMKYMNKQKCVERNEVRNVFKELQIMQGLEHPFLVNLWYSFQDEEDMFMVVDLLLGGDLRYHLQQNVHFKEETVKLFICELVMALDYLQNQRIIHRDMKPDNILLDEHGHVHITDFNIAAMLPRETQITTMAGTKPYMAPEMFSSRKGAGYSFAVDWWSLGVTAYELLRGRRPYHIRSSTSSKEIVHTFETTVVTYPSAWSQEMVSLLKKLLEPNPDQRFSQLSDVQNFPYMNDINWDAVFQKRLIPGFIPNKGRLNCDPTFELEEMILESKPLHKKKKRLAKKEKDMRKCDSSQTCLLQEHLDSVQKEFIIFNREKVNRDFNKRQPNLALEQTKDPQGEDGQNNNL
Mitogen-activated protein kinase 6 (Homo sapiens), sequence (Q16659 whole entry, the tested form may be a part): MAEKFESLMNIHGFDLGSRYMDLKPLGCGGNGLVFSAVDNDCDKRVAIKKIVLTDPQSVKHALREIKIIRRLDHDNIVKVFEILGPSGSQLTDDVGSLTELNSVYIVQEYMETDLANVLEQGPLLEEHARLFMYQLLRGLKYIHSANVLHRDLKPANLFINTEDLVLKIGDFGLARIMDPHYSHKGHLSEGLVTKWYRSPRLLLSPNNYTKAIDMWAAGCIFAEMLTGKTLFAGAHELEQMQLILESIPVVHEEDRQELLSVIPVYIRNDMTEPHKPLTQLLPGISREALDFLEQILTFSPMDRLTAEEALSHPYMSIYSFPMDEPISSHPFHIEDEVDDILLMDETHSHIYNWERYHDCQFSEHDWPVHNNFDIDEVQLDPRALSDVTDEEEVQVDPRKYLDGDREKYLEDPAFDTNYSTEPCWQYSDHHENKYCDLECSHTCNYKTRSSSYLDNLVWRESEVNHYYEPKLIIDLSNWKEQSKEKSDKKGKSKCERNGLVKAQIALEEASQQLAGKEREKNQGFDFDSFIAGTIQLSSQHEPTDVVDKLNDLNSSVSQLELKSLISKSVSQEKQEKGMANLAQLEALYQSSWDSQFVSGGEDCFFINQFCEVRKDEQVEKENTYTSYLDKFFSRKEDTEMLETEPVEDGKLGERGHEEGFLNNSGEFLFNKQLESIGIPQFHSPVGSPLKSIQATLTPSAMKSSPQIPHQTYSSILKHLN
Serine/threonine-protein kinase 38-like (Homo sapiens), sequence (Q9Y2H1 2-464 limits assumed): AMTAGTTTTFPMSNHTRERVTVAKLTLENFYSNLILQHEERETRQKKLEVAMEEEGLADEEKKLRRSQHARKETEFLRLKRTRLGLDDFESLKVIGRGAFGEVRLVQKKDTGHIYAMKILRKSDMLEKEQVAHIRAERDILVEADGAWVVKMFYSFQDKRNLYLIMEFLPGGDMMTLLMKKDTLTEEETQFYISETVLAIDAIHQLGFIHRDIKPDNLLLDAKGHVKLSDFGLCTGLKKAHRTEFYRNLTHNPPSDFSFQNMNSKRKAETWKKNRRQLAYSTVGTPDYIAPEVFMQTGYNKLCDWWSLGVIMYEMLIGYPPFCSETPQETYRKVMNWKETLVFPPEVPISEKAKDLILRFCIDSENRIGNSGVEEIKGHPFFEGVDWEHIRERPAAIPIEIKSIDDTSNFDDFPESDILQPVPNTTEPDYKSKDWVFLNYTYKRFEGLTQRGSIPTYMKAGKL
Tyrosine-protein kinase ABL1 (Homo sapiens), P00519 [F317L], sequence (P00519 whole entry F317L, the tested form may be a part): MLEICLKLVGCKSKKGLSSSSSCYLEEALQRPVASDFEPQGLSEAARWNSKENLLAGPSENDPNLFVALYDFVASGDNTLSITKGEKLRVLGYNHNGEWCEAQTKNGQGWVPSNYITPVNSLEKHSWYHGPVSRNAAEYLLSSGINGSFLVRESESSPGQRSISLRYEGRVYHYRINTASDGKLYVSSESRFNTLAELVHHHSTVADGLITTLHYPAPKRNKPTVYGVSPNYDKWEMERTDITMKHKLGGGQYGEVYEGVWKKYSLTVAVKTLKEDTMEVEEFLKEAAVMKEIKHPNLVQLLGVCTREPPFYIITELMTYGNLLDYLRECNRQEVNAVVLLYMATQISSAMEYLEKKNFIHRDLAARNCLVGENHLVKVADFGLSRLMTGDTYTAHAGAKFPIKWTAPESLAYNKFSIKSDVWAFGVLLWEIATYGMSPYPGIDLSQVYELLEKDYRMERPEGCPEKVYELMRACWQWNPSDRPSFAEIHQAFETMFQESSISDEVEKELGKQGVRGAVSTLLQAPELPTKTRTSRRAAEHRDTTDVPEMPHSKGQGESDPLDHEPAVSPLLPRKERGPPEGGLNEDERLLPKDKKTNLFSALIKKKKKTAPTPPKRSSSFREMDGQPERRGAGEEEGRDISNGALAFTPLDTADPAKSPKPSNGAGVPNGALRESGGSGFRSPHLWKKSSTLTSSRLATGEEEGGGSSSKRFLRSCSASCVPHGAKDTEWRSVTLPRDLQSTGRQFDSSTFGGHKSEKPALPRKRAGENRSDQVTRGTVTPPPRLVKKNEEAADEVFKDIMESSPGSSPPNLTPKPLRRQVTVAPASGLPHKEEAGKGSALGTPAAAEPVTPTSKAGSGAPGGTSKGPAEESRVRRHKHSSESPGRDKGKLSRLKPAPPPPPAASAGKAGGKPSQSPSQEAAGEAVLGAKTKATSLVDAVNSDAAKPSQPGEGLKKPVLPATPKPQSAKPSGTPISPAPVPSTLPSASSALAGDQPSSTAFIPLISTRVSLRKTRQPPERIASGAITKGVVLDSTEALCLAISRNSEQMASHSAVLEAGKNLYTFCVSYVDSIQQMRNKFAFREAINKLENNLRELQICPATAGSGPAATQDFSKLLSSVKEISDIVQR
Serine/threonine-protein kinase 25 (Homo sapiens), sequence (O00506 whole entry, looked up, the tested form may be a part): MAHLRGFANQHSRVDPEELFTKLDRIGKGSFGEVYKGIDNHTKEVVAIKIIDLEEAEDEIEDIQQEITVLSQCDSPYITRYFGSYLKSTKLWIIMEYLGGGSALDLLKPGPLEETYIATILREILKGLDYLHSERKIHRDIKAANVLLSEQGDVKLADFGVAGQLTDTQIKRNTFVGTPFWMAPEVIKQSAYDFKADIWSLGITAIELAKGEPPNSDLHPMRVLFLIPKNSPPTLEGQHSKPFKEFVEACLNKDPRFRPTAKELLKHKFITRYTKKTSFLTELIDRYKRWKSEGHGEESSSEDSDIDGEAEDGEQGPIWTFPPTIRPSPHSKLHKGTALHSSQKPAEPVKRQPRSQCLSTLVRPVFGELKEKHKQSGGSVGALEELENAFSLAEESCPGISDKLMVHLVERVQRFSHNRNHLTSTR
Myosin-IIIa (Homo sapiens), sequence (Q8NEV4 whole entry, the tested form may be a part): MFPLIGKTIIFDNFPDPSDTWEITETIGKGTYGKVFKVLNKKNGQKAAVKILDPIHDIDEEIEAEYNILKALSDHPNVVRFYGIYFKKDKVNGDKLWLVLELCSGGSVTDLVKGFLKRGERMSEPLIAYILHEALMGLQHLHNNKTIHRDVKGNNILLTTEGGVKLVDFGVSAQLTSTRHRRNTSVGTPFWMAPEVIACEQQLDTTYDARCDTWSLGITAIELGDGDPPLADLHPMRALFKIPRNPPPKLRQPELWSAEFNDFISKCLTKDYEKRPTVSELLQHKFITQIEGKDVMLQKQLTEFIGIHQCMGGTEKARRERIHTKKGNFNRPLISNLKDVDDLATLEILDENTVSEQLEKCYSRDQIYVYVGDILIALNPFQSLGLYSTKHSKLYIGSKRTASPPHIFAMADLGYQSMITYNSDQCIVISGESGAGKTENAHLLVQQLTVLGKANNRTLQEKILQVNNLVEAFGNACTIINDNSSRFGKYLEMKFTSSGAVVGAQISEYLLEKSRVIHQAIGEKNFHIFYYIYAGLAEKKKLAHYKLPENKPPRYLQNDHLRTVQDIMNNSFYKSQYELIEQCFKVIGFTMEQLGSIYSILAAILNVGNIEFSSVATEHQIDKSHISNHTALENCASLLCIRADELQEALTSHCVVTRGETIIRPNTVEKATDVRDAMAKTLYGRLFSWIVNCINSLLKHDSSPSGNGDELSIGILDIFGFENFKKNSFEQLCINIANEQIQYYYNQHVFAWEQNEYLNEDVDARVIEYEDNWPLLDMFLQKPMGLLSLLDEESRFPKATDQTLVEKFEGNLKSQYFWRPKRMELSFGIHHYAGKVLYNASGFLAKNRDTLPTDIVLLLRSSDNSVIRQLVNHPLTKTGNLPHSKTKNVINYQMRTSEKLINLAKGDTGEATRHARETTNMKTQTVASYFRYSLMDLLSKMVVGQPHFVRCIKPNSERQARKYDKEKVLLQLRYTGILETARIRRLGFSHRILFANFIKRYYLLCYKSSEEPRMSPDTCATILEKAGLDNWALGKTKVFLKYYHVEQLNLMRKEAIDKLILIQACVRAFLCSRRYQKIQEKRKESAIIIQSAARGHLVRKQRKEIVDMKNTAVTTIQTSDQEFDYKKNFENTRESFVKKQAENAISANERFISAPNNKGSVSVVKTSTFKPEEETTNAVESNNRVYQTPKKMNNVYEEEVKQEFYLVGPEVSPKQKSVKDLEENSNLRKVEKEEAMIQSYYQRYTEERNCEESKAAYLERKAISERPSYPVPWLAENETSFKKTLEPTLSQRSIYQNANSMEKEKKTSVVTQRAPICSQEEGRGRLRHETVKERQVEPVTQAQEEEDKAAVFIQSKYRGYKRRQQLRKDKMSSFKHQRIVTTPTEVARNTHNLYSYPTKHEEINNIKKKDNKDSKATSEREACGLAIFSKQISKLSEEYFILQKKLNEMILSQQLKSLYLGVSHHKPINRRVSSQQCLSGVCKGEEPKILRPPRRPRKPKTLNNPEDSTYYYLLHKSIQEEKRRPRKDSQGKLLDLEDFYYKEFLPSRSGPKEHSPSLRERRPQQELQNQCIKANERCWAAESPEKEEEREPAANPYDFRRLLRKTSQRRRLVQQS

Consider `C=CC(=O)Nc1cc(Nc2ncc(Cl)c(Nc3ccccc3S(=O)(=O)C(C)C)n2)c(OC)cc1N(C)CCN(C)C`, for which the Activity in [1] was 0.8%; in test [2], 16%; in test [3], 0%; in test [4], 0%; in [5] it was 15%; in [6] it was 94%. Further, the Activity is 1.4% in test [7]; 57% in test [8]; 2.5% in [9]; 39% in [10]; 0% in [11]; 84% in test [12]. Further, the Activity in [13] amounted to 1.3%; in [14], 31%; in test [15], 54%; in test [16], 100%; in [17], 74%; in test [18], 48%. Besides, the Activity amounted to 66% in [19]; 28% in test [20]; 52% in [21]; 2.3% in [22]; 81% in test [23].
